The values below come from ChEMBL document CHEMBL1629705, “PSI-7851, a pronucleotide of beta-D-2'-deoxy-2'-fluoro-2'-C-methyluridine monophosphate, is a potent and pan-genotype inhibitor of hepatitis C virus replication” (Antimicrob Agents Chemother, 2010).

In experiment [1] the target is T1, DNA-directed RNA polymerase II subunit RPB1 (Homo sapiens, UniProt P24928). Put plainly: Inhibition of human RNA polymerase 2 assessed as synthesis of RNA products at 500 uM. Summed up: (§1)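 In vitro transcription by HeLa nuclear extract from CMV immediate-early promoter DNA. Mix: 400 μM ATP, CTP and UTP, 16 μM GTP, [α-32P]GTP, 3 mM MgCl2, in 20 mM HEPES pH 7.9 buffer with KCl, EDTA, DTT and glycerol. Inhibitor up to 1 mM. 30°C for 60 min. RNA purified, run on 6% sequencing gel and quantified by phosphorimager.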

Experiment [2] has as its target T1, DNA-directed RNA polymerase II subunit RPB1. Kind of experiment: Inhibition of human RNA polymerase 2 assessed as synthesis of RNA products at 1 uM. The procedure, abridged:
as §1

Experiment [3] has the same target. Kind of experiment: Inhibition of human RNA polymerase 2. Summed up: as §1
Experiment [4] relates to Hepatitis C virus. Kind of experiment: Antiviral activity against Hepatitis C virus. Format: functional, organism-based, Hepacivirus hominis.
For experiment [5], the system named is Hepatitis C virus. Put plainly: Antiviral activity against Hepatitis C virus assessed as log reduction in viral RNA at 0.1 uM after 3 weeks. In kind it is functional, Hepacivirus hominis. The procedure, abridged:
(§2)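 ET-lunet replicon cells seeded at 1 × 10^5/well without G418, treated at 0.1, 1 or 2 μM (final DMSO 0.5%). Passaged 1:3–1:4 every 3–4 days for 3 weeks with fresh compound. Then compound withdrawn and cells grown 3 more weeks in 0.25 mg/ml G418. HCV RNA by RT-PCR (ΔΔCt vs rRNA and DMSO controls, log change). Colonies fixed in formaldehyde and stained with crystal violet at 6 weeks.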

For experiment [6], the system named is Hepatitis C virus. Put plainly: Antiviral activity against Hepatitis C virus assessed as inhibition of viral rebound at 1 uM after 3 weeks in presence of G418. In kind it is functional, organism-based. The following applies: Hepacivirus hominis. Summed up:
(§3)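 ET-lunet replicon cells, 1 × 10^5/well, no G418, with compound at 0.1, 1 or 2 μM (final DMSO 0.5%). Passaged 1:3 or 1:4 every 3–4 days for 3 weeks with fresh compound, then 3 more weeks with 0.25 mg/ml G418 and no inhibitor. HCV RNA by RT-PCR normalized to rRNA (ΔΔCt vs DMSO) at each passage. Crystal violet colony staining at 6 weeks.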

In experiment [7] the test system is Hepatitis C virus. Kind of experiment: Antiviral activity against Hepatitis C virus assessed as inhibition of viral rebound at 2 uM after 3 weeks in presence of G418. Format: functional, organism-based. The note with it: Hepacivirus hominis. Summed up:
as §3

For experiment [8], the system named is Hepatitis C virus. Kind of experiment: Antiviral activity against Hepatitis C virus assessed as inhibition of viral rebound at 0.1 uM after 3 weeks in presence of G418. The note with it: Hepacivirus hominis. Format: functional, organism-based. The procedure, abridged: as §2
Experiment [9] concerns Hepatitis C virus. Put plainly: Antiviral activity against Hepatitis C virus assessed as clearance of HCV from replicon cells at 1 uM. Format: functional, organism-based. The note with it: Hepacivirus hominis. The procedure, abridged:
as §3
A general note: In antiviral work, replicon cells carry a viral genome segment that copies itself.

In experiment [10] the test system is Hepatitis C virus. Put plainly: Antiviral activity against Hepatitis C virus assessed as clearance of HCV from replicon cells at 2 uM. In kind it is functional, organism-based. The following applies: Hepacivirus hominis. Summed up: as §3
Experiment [11] has as its target DNA polymerase beta (Homo sapiens, UniProt P06746). Put plainly: Inhibition of human DNA polymerase beta assessed as incorporation of [alpha-32P]dCTP up to 1mM preincubated for 30 mins by whatman DE81 paper binding assay. Summed up: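 Human DNA polymerase β at 18 μg/ml final, in 50 mM Tris pH 7.5, 50 mM NaCl, 5 mM MgCl2, activated calf thymus DNA and 20 μM each dNTP with [α-32P]dCTP. Triphosphate up to 1 mM. 37°C, stopped at 30 min with EDTA. Products quantified by DE81 paper binding; IC50 by nonlinear fit.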

For experiment [12], the target named is T2, DNA polymerase subunit gamma-1 (Homo sapiens, UniProt P54098).
T2 sequence (P54098 whole entry): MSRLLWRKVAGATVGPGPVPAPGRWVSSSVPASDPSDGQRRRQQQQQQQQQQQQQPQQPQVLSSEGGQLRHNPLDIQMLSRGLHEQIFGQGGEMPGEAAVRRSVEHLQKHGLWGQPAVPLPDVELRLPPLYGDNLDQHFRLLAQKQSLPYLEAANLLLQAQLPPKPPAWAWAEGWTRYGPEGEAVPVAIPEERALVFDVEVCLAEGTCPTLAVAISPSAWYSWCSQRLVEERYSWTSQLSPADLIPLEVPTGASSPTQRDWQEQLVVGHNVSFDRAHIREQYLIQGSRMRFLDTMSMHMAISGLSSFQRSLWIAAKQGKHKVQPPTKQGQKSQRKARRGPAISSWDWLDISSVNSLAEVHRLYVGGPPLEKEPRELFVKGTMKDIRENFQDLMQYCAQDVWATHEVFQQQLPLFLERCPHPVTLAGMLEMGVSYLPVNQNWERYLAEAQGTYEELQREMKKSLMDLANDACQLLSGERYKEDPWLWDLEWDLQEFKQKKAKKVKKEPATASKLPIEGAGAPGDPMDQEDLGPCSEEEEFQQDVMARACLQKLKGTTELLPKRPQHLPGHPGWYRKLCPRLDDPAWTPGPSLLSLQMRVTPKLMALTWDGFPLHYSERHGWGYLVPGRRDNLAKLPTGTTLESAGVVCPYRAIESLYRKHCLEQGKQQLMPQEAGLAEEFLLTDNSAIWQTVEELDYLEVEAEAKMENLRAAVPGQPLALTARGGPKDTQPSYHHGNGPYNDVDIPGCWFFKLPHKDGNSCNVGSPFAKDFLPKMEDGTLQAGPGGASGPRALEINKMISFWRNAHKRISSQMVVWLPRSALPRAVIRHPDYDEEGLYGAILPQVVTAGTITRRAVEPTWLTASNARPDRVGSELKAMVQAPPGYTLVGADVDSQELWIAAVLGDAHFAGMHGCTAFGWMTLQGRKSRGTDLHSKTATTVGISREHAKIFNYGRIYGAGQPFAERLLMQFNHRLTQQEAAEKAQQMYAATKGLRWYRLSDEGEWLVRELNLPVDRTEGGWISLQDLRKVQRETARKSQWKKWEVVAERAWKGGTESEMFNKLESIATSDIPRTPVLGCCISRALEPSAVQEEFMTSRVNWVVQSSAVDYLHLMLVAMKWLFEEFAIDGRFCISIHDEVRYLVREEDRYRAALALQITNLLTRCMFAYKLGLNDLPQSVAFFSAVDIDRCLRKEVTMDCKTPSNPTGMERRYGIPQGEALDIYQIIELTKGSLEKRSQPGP
Put plainly: Inhibition of human DNA polymerase gamma assessed as incorporation of [alpha-32P]dCTP up to 1mM preincubated for 30 mins by whatman DE81 paper binding assay. Summed up: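 Human DNA polymerase α (20 μg/ml) or γ (50 μg/ml) in 50 mM Tris pH 7.5, 50 mM NaCl, activated calf thymus DNA, 20 μM each dNTP, [α-32P]dCTP, 5 mM MgCl2. Nucleotide inhibitor up to 1 mM. 37°C, quenched with EDTA at 30 min. Product measured by DE81 paper binding; IC50 by nonlinear fit.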

Experiment [13] relates to Hepatitis C virus. Kind of experiment: Antiviral activity against Hepatitis C virus Con1 infected in human lunet cells assessed as inhibition of viral RNA replication after 4 days by luciferase reporter gene assay. In kind it is functional, organism-based, Hepacivirus hominis. The note with it: 96 h. Summed up:
(§4)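 Genotype 1b Con1 subgenomic replicon cells (ET-lunet, 3,000 cells/well, firefly luciferase ET replicon; clone A, 1,500 cells/well) incubated 4 days with serially diluted compound. Replication read by luciferase luminescence and/or real-time RT-PCR.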
Background: In a reporter assay the amount or activity of a reporter protein is the signal.

Experiment [14] concerns Hepatitis C virus. Put plainly: Antiviral activity against Hepatitis C virus isolate Con1 infected in human HuH-7 cells assessed as inhibition of viral RNA replication after 4 days by luciferase reporter gene assay. In kind it is functional, Hepacivirus hominis. The note with it: Con1, Huh-7, 96 h. Summed up:
as §4

In experiment [15] the test system is Hepatitis C virus. Kind of experiment: Antiviral activity against Hepatitis C virus harboring NS5B polymerase S96T/N142T mutant gene infected in human […] cells by luciferase-based replicon assay. In kind it is functional, Hepacivirus hominis. Summed up: (§5)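 ET-lunet cells with the ET genotype 1b replicon, wild-type or S96T/N142T (ET replicon with these mutations electroporated into Lunet cells, selected in 0.2 mg/ml G418). 3,000 cells/well, 4 days with serially diluted compound. Firefly luciferase luminescence read-out; EC90 from dose–response.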

The test system of experiment [16] is Hepatitis C virus. Put plainly: Antiviral activity against Hepatitis C virus harboring wild-type NS5B infected in human HuH7 cells by luciferase-based replicon assay. Format: functional, Hepacivirus hominis. The note with it: Huh-7.
The test system of experiment [17] is Hepatitis C virus. Put plainly: Antiviral activity against Hepatitis C virus harboring NS5B polymerase S282T mutant gene infected in human HuH7 cells by luciferase-based replicon assay. In kind it is functional, Hepacivirus hominis. The note with it: Huh-7.
Experiment [18] concerns Hepatitis C virus. Kind of experiment: Selectivity ratio of EC90 for Hepatitis C virus harboring NS5B polymerase S282T mutant gene to EC90 for Hepatitis C virus harboring wild-type NS5B polymerase. Format: functional, Hepacivirus hominis. The procedure, abridged: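 Clone A genotype 1b (Con1) replicon cells, wild-type or S282T mutant (selected with 2′-C-methyladenosine). 1,500 cells/well, 4 days with serially diluted compound. HCV RNA by real-time RT-PCR; EC90 from dose–response.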

For experiment [19], the system named is Hepatitis C virus. Put plainly: Antiviral activity against Hepatitis C virus harboring wild-type NS5B infected in human lunet cells by luciferase-based replicon assay. Format: functional, Hepacivirus hominis. Summed up: as §5
The test system of experiment [20] is Hepatitis C virus. Put plainly: Antiviral activity against Hepatitis C virus harboring NS5B polymerase S96T mutant gene infected in human lunet cells by luciferase-based replicon assay. Format: functional, Hepacivirus hominis. Summed up: as §5
The subject of experiment [21] is Hepatitis C virus. Put plainly: Selectivity ratio of EC90 for Hepatitis C virus harboring NS5B polymerase S96T mutant gene to EC90 for HCV harboring wild type NS5B polymerase. Format: functional, Hepacivirus hominis.

Activity calls are given as the source filed them. The calls are words filed in the database; no cut-off is given here.

As to `Nc1ccn([C@@H]2O[C@H](COP(=O)(O)OP(=O)(O)OP(=O)(O)O)C[C@H]2O)c(=O)n1`, the inhibition (commonly the percentage by which the read-out fell short of the control) in experiment [1] turned out to be 67%. Moreover, the inhibition result in experiment [2] was “Active”. The IC50 (commonly the midpoint of a concentration-inhibition curve) in [3] is more than 500 µM.
Regarding `CC(C)CCn1c(=O)c(C2=NS(=O)(=O)c3cc(N(C)S(C)(=O)=O)ccc3N2)c(O)c2cccn21`, the EC50 (as a rule, the concentration needed to bring the measured effect to its halfway point) in experiment [4] was determined as 110 nM. Besides, the FC in experiment [5] turned out to be 0.69. Moreover, the outcome in experiment [6], in experiment [8], in experiment [9] and in experiment [10] was inactive. For the same molecule, in experiment [7], the result was Active.
For `C[C@@]1(CO)[C@H](O)CC[C@@]2(C)[C@H]1CC[C@H]1C[C@@H]3C[C@@]12CC[C@]3(O)CO` [APHIDICOLIN], the IC50 in experiment [11] and in experiment [12] was more than 100 µM each time.
Consider `C[C@@]1(F)[C@H](O)[C@@H](CO)O[C@H]1n1ccc(N)nc1=O`, for which, in experiment [13], the EC50 amounted to 75 nM and the EC90 – broadly, the point of the concentration-response curve where the effect stands at 90% – turned out to be 520 nM. Further, the EC90 in [14] turned out to be 450 nM.
Turning to `[N-]=[N+]=N[C@]1(CO)O[C@@H](n2ccc(N)nc2=O)[C@H](O)[C@@H]1O` [4'-AZIDOCYTIDINE], the 90% effect concentration (EC90) was found to be 80.1 µM in [15]; 18.6 µM in experiment [16]; 24.9 µM in experiment [17]; 17 µM in experiment [19]; 80.1 µM in [20]. Besides, the Selectivity ratio was 1.3 in experiment [18] and 4.7 in experiment [21].
